# Measured values from paper PMC3215888 (Cancer Chemotherapy and Pharmacology, 2011).
# Like-named read-outs stand apart in the source and are kept apart here.
# Key:
# [1] = Toxicity; type: in vivo, mice; conditions: solid tumor study at the MTD
# Outline: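 Deaths counted in control and treated arms of the xenograft efficacy studies (10 mice per solid tumor group, 8 per ALL group). A group would be excluded from analysis if mortality exceeded 25%.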
# [2] = tested on: NB-1382 Neuroblastoma xenograft; type: in vivo, mice; conditions: 20.8 mg/kg
# Outline: (§1)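 Female CB17 scid mice bearing subcutaneous tumors, 10 per group. Dosed by oral gavage twice daily, 5 days weekly for 6 weeks, at 20.8, 10.4, 5.2 or 2.6 mg/kg, in 10% 2-hydroxypropyl-β-cyclodextrin/1% sodium bicarbonate. Event = quadrupled tumor volume; EFS by Kaplan–Meier, exact log-rank test. Per-mouse scores PD/SD/PR (≥50% regression)/CR (<0.10 cm3)/MCR; group median reported. PR, CR and MCR count as objective responses.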
# [3] = tested on: SMS-KANR neuroblastoma cell line; experiment: DIMSCAN in vitro testing, 96 h; type: cell-based; conditions: for IC50: Neuroblastoma cell, 96 h
# [4] = tested on: CHLA-258 Ewing sarcoma cell line; experiment: DIMSCAN in vitro testing, 96 h; type: cell-based; conditions: for IC50: 96 h
# Outline: (§2)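 Neuroblastoma and Ewing sarcoma lines, STR-verified and maintained as in the originators' reports. Exposed for 96 h to test compound (DMSO stock diluted in medium) at 1 nM–10 μM. Viable cells quantified by fluorescein diacetate fluorescence with DIMSCAN digital image microscopy. Absolute IC50 = concentration giving 50% growth inhibition vs controls. Relative IC50 = concentration giving 50% of the maximum inhibitory effect.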
# [5] = tested on: OS-1 Osteosarcoma xenograft; type: in vivo, mice
# Outline: as §1
# [6] = tested on: solid tumor and ALL xenograft models; experiment: EFS activity across all xenograft models at the MTD; type: in vivo, mice; conditions: MTD 20.8 mg/kg
# [7] = tested on: CHLA-90 neuroblastoma cell line; experiment: DIMSCAN in vitro testing, 96 h; type: cell-based; conditions: for IC50: Neuroblastoma cell, 96 h
# Outline: as §2
# [8] = tested on: NB-1771 tumor xenograft; experiment: Pharmacodynamics: mitotic index; type: in vivo, mice; conditions: single 20.8 mg/kg
# Outline: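 Single oral 20.8 mg/kg dose to mice bearing NB-1771 tumors. Tumors taken at 0, 2, 6, 8, 12 and 24 h (3 mice per time), formalin-fixed, paraffin-embedded. 5 μm sections immunofluorescently stained for MPM2 (1:100) and phospho-Ser10 histone H3 (1:25), 60 min at room temperature, DAPI counterstain. Five 40× images per slide; mitotic index = % cells positive for either marker; mean ± SD.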
# [9] = tested on: SMS-MSN neuroblastoma cell line; experiment: DIMSCAN in vitro testing, 96 h; type: cell-based; conditions: for IC50: Neuroblastoma cell, 96 h
# Outline: as §2
# [10] = tested on: SK-N-AS Neuroblastoma xenograft; type: in vivo, mice; conditions: 20.8 mg/kg
# Outline: as §1
# [11] = tested on: ALL xenograft models; experiment: Objective responses across the ALL xenograft panel; type: in vivo, mice
# Outline: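 Female NOD/scid mice inoculated intravenously with leukemia cells, 8 per group. Test compound suspended in 10% 2-hydroxypropyl-β-cyclodextrin/1% sodium bicarbonate in water. Given by oral gavage twice daily, 5 days weekly for 3 weeks, at 20.8, 10.4, 5.2 or 2.6 mg/kg. Blood %hCD45 of leukocytes tracked; event = hCD45 reaching 25%. EFS by Kaplan–Meier, exact log-rank vs controls. Median group response from individual scores.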
# [12] = tested on: CHLA-119 neuroblastoma cell line; experiment: DIMSCAN in vitro testing, 96 h; type: cell-based; conditions: for IC50: Neuroblastoma cell, 96 h
# Outline: as §2
# [13] = tested on: SMS-KAN neuroblastoma cell line; experiment: DIMSCAN in vitro testing, 96 h; type: cell-based
# [14] = tested on: solid tumor xenograft models; experiment: Objective responses across the solid tumor xenograft panel; type: in vivo, mice; conditions: MTD 20.8 mg/kg
# Outline: as §1
# [15] = tested on: SMS-KCNR neuroblastoma cell line; experiment: DIMSCAN in vitro testing, 96 h; type: cell-based; conditions: for IC50: 96 h
# Outline: as §2
# [16] = tested on: NB-1643 Neuroblastoma xenograft; type: in vivo, mice
# Outline: as §1
# [17] = tested on: CHLA-25 Ewing sarcoma cell line; experiment: DIMSCAN in vitro testing, 96 h; type: cell-based; conditions: for IC50: 96 h
# Outline: as §2
smiles,measurement,setting,value
COc1cc(Nc2ncc3c(n2)-c2ccc(Cl)cc2C(c2c(F)cccc2OC)=NC3)ccc1C(=O)O [MLN8237],mice that died in the MLN8237 treatment arms,[1],5 of 90
same,"mice that died in the MLN8237 treatment arms, percent",[1],5.6%
same,EFS T/C,[2],>1.7
same,Median group response,[2],"PD2 (if the TGD value >1.5, the mouse was considered PD2)"
same,Response activity,[2],Int
same,Tumor volume T/C,[2],0.31
same,Median RTV/hCD45 at end of study,[2]; RTV,2.1
same,IC50,[3]; read-out: Absolute IC50,26 nM
same,IC50,[3]; read-out: Relative IC50,23 nM
same,Ymin,"[3]; SMS-KANR, minimum T/C",11.4%
same,IC50,[4]; read-out: Absolute IC50,132 nM
same,IC50,[4]; read-out: Relative IC50,82 nM
same,Ymin,"[4]; CHLA-258, minimum T/C",18.8%
same,EFS T/C,[5]; 2.6 mg/kg,>1.5
same,Median group response,[5]; 2.6 mg/kg,"PD2 (if the TGD value >1.5, the mouse was considered PD2)"
same,Response activity,[5]; 2.6 mg/kg,Int
same,Tumor volume T/C,[5]; 2.6 mg/kg,0.75
same,Median RTV/hCD45 at end of study,[5]; 2.6 mg/kg,3.5
same,EFS T/C,[5]; 5.2 mg/kg,>1.5
same,Median group response,[5]; 5.2 mg/kg,"PD2 (if the TGD value >1.5, the mouse was considered PD2)"
same,Response activity,[5]; 5.2 mg/kg,Int
same,Tumor volume T/C,[5]; 5.2 mg/kg,0.70
same,Median RTV/hCD45 at end of study,[5]; 5.2 mg/kg,3.4
same,EFS T/C,[5]; 10.4 mg/kg,>1.5
same,Median group response,[5]; 10.4 mg/kg,"PD2 (if the TGD value >1.5, the mouse was considered PD2)"
same,Response activity,[5]; 10.4 mg/kg,Int
same,Tumor volume T/C,[5]; 10.4 mg/kg,0.56
same,Median RTV/hCD45 at end of study,[5]; 10.4 mg/kg,2.0
same,EFS T/C,[5]; 20.8 mg/kg,>1.5
same,Response activity,[5]; 20.8 mg/kg,Int
same,Tumor volume T/C,[5]; 20.8 mg/kg,0.45
same,Median RTV/hCD45 at end of study,[5]; 20.8 mg/kg,0.8
same,evaluable lines meeting the criteria for high activity (EFS T/C),[6],Eight out of 11
same,Ymin,"[7]; CHLA-90, minimum T/C",16.3%
same,IC50,[7]; read-out: Absolute IC50,61 nM
same,IC50,[7]; read-out: Relative IC50,48 nM
same,time of return of mitotic indices to baseline levels,[8],24 h
same,time of peak of mitotic indices / pharmacodynamic activity,[8]; 20.8 mg/kg,12 h
same,"increase of mitotic indices (MPM2, pHistH3) within 6 h",[8]; 6 h,approximately twofold
same,"increase of mitotic indices (MPM2, pHistH3) at peak",[8]; 12 h,three to fivefold
same,IC50,[9]; read-out: Absolute IC50,22 nM
same,IC50,[9]; read-out: Relative IC50,17 nM
same,Ymin,"[9]; SMS-MSN, minimum T/C",16.1%
same,EFS T/C,[10],1.4
same,EFS activity,[10],Low
same,Estimate of median time to event,[10],7.6 days
same,Median group response,[10],"PD1 (if the TGD value ≤1.5, that mouse was considered PD1)"
same,Response activity,[10],Low
same,Tumor volume T/C,[10],0.71
same,Median RTV/hCD45 at end of study,[10]; RTV,>4
same,ALL xenografts classified as objective responses,"[11]; 0.25MTD, three models",two out of three
same,response in ALL models,"[11]; 0.5MTD, three models",CR in each of three ALL models
same,"ALL xenografts with objective responses, of 3 tested",[11]; MTD 20.8 mg/kg,3
same,Ymin,"[12]; CHLA-119, minimum T/C",0.5%
same,IC50,[12]; read-out: Absolute IC50,22 nM
same,IC50,[12]; read-out: Relative IC50,22 nM
same,IC50,[13]; read-out: Absolute IC50,34 nM
same,IC50,[13]; read-out: Relative IC50,32 nM
same,objective responses out of 9 models in the solid tumor panel,[14],5
same,IC50,[15]; read-out: Absolute IC50,10 nM
same,IC50,[15]; read-out: Relative IC50,9 nM
same,Ymin,[15]; minimum T/C,6.6%
same,EFS T/C,[16]; 2.6 mg/kg,1.2
same,EFS activity,[16]; 2.6 mg/kg,Low
same,Estimate of median time to event,[16]; 2.6 mg/kg,20.3 days
same,Median group response,[16]; 2.6 mg/kg,"PD1 (if the TGD value ≤1.5, that mouse was considered PD1)"
same,Response activity,[16]; 2.6 mg/kg,Low
same,Tumor volume T/C,[16]; 2.6 mg/kg,1.01
same,Median RTV/hCD45 at end of study,[16]; 2.6 mg/kg,>4
same,EFS T/C,[16]; 5.2 mg/kg,>2.4
same,EFS activity,[16]; 5.2 mg/kg,High
same,Response activity,[16]; 5.2 mg/kg,High
same,Tumor volume T/C,[16]; 5.2 mg/kg,0.38
same,Median RTV/hCD45 at end of study,[16]; 5.2 mg/kg,0.4
same,EFS T/C,[16]; 10.4 mg/kg,>2.4
same,EFS activity,[16]; 10.4 mg/kg,High
same,Median group response,[16]; 10.4 mg/kg,MCR
same,Response activity,[16]; 10.4 mg/kg,High
same,Tumor volume T/C,[16]; 10.4 mg/kg,0.30
same,Median RTV/hCD45 at end of study,[16]; 10.4 mg/kg,0.0
same,EFS T/C,[16]; 20.8 mg/kg,>2.4
same,EFS activity,[16]; 20.8 mg/kg,High
same,Median group response,[16]; 20.8 mg/kg,MCR
same,Response activity,[16]; 20.8 mg/kg,High
same,Tumor volume T/C,[16]; 20.8 mg/kg,0.14
same,Median RTV/hCD45 at end of study,[16]; 20.8 mg/kg,0.0
same,IC50,[17]; read-out: Absolute IC50,168 nM
same,IC50,[17]; read-out: Relative IC50,58 nM
same,Ymin,"[17]; CHLA-25, minimum T/C",30.1%
